The results in this text go back to ChEMBL document CHEMBL1130758, “alpha-substituted quisqualic acid analogs: new metabotropic glutamate receptor group II selective antagonists” (Bioorg Med Chem Lett, 1998).

Experiment [1] deals with T1, Glutamate receptor ionotropic, kainate (Rattus norvegicus) (UniProt P22756+Q01812+P42260+P42264+Q63273). The experiment can be described thus: Antagonistic activity against Ionotropic glutamate receptor kainate was determined by the percentage of 45 [Ca2+] influx in cerebellar neurons at the concentration 100 uM. It counts as functional. Put shortly: (§1)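 Rat cerebellar neurons (7-day-old pups, 8-9 days in culture) were given 45CaCl2 (1 µCi/mL) in Locke's buffer with 1 mM Mg2+, 50 µM kainate and 1 µM MK-801, for 15 min at room temperature. After three ice-cold washes and dissolution in 0.5 M NaOH, radioactivity and protein were measured. Results are % of net kainate-alone influx, mean ± S.E.M., n=6 from two preparations.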

In experiment [2] the target is T1, Glutamate receptor ionotropic, kainate (Rattus norvegicus). The experiment can be described thus: Antagonistic activity against Ionotropic glutamate receptor kainate was determined by the percentage of 45 [Ca2+] influx in cerebellar neurons at the concentration 1 mM. It is filed as functional. Put shortly: as §1
The target of experiment [3] is T2, Glutamate receptor ionotropic, AMPA (Rattus norvegicus) (UniProt P19491+P19492+P19493+P19490). Kind of experiment: Antagonistic activity against Ionotropic glutamate receptor AMPA was determined by the percentage of 45 [Ca2+] influx in cerebellar neurons at the concentration 1 mM. It counts as functional. Put shortly: (§2)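 Cerebellar neurons cultured from 7-day-old rats (used at 8-9 days) had 45Ca2+ influx (1 µCi/mL) measured over 15 min at room temperature in Locke's buffer with 1 mM Mg2+, 30 µM AMPA, 10 µM cyclothiazide and 1 µM MK-801. Cells were washed three times ice-cold, dissolved in NaOH and counted, normalized to protein. Results are % of net AMPA-alone influx, mean ± S.E.M., six measurements from two preparations.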

The target in experiment [4] is T2, Glutamate receptor ionotropic, AMPA (Rattus norvegicus). Kind of experiment: Antagonistic activity against Ionotropic glutamate receptor AMPA was determined by the percentage of 45 [Ca2+] influx in cerebellar neurons at the concentration 100 uM. It is filed as functional. In short, it runs like this: as §2
For experiment [5], the target named is Metabotropic glutamate receptor 6 (Rattus norvegicus, UniProt P35349). Kind of experiment: Antagonistic activity against rat (mGluR) metabotropic glutamate receptor 6 stably expressed in chinese hamster ovary (CHO) cells. It is filed as functional, cell-based.
Experiment [6] addresses Metabotropic glutamate receptor 4 (Rattus norvegicus, UniProt P31423). Kind of experiment: Antagonistic activity against rat (mGluR) metabotropic glutamate receptor 4a stably expressed in chinese hamster ovary (CHO) cells. It is filed as functional, cell-based.
Experiment [7] deals with Metabotropic glutamate receptor 1 (Rattus norvegicus, UniProt P23385). The experiment can be described thus: Antagonistic activity against rat (mGluR) metabotropic glutamate receptor 1a stably expressed in chinese hamster ovary (CHO) cells. It is filed as functional, cell-based. In short, it runs like this: (§3)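 CHO cells expressing the receptor were labelled overnight with myo-[3H]inositol in glutamine-free medium. They were then exposed to compounds for 30 min at 37 °C in Locke's buffer (HEPES, pH 7.4) with 20 mM LiCl. Inositol phosphates were extracted for 10 min with 0.1 M HCl and separated by anion-exchange chromatography.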

The target of experiment [8] is Metabotropic glutamate receptor 5 (Rattus norvegicus, UniProt P31424). The experiment can be described thus: Antagonistic activity against rat (mGluR) metabotropic glutamate receptor 5a stably expressed in chinese hamster ovary (CHO) cells. It counts as functional, cell-based. Put shortly: as §3
Experiment [9] concerns the target T3, Glutamate NMDA receptor (Rattus norvegicus) (UniProt P35439+Q00959+Q00960+Q00961+Q62645+Q8VHN2+Q9R1M7). Kind of experiment: Antagonistic activity against NMDA ionotropic glutamate receptor was determined by the percentage of 45 [Ca2+] influx in cerebellar neurons at the concentration 100 uM. It counts as functional. Put shortly:
(§4)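 Rat cerebellar neurons (7-day-old pups, 8-9 days in culture) were incubated for 15 min at room temperature in Mg2+-free Locke's buffer with 1 µCi/mL 45CaCl2, 100 µM NMDA, 1 µM glycine and 10 µM NBQX. Cells were washed three times with ice-cold buffer and dissolved in 0.5 M NaOH to count radioactivity and protein. Results are % of net agonist-alone influx, mean ± S.E.M. of six measurements from two culture preparations.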

In experiment [10] the target is T3, Glutamate NMDA receptor (Rattus norvegicus). The experiment can be described thus: Antagonistic activity against NMDA ionotropic glutamate receptor was determined by the percentage of 45 [Ca2+] influx in cerebellar neurons at the concentration 1 mM. It is filed as functional. Put shortly: as §4

Chain of Metabotropic glutamate receptor 5 (P31424 whole entry): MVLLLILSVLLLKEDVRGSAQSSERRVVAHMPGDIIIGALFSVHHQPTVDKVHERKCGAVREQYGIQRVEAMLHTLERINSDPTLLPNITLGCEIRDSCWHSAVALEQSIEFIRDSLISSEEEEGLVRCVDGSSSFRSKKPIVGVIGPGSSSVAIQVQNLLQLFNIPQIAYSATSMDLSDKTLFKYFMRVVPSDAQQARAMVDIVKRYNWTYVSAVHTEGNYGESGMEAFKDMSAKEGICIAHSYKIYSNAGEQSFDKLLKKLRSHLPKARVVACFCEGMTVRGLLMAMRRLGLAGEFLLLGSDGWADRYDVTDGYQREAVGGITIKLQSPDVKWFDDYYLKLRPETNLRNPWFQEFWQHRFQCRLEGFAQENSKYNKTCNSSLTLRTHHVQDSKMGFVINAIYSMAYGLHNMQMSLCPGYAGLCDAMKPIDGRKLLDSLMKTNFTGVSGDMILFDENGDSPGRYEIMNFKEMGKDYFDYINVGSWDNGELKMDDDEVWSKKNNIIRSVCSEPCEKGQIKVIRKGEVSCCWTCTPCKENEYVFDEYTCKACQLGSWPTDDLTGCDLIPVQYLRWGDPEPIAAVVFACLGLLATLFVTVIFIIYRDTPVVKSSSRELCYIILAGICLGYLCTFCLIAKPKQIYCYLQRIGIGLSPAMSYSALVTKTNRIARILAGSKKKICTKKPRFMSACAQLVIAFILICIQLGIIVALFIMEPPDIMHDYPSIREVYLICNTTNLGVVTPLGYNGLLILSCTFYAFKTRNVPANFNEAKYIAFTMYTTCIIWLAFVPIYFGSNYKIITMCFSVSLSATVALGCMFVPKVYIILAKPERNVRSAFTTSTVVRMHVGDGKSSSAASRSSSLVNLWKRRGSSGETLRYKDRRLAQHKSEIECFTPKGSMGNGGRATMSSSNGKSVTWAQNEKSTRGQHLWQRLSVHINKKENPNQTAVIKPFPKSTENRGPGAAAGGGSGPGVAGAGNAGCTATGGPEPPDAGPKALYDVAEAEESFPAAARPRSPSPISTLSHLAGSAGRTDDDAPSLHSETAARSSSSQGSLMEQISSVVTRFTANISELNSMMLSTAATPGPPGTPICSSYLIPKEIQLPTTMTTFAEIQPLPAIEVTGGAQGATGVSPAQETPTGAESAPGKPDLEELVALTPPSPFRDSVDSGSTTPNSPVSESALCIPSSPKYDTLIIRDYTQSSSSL
Chain of Metabotropic glutamate receptor 4 (P31423 whole entry): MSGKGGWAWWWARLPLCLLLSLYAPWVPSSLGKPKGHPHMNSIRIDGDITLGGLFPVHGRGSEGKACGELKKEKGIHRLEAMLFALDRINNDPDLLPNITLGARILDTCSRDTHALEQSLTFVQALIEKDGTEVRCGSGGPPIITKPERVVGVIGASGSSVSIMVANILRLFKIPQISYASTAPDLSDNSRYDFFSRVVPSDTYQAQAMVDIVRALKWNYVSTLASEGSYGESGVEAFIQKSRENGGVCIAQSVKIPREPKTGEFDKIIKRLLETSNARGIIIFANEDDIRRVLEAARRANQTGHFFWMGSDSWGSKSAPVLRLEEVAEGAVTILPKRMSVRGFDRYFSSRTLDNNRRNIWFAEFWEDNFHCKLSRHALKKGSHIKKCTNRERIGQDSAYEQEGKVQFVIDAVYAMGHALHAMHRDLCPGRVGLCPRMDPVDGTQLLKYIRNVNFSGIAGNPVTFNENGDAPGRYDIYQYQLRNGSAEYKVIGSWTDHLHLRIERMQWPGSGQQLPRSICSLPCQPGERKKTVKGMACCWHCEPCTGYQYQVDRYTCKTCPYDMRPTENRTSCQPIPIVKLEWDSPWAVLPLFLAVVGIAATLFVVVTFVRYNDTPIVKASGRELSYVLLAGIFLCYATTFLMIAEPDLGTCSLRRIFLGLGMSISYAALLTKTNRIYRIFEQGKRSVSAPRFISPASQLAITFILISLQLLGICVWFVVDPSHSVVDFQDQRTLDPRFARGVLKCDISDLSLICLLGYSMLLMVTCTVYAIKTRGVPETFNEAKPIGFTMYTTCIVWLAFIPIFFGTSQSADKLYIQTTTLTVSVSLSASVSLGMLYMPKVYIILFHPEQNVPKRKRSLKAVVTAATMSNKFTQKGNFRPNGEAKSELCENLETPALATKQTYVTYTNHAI
Chain of Metabotropic glutamate receptor 1 (P23385 whole entry): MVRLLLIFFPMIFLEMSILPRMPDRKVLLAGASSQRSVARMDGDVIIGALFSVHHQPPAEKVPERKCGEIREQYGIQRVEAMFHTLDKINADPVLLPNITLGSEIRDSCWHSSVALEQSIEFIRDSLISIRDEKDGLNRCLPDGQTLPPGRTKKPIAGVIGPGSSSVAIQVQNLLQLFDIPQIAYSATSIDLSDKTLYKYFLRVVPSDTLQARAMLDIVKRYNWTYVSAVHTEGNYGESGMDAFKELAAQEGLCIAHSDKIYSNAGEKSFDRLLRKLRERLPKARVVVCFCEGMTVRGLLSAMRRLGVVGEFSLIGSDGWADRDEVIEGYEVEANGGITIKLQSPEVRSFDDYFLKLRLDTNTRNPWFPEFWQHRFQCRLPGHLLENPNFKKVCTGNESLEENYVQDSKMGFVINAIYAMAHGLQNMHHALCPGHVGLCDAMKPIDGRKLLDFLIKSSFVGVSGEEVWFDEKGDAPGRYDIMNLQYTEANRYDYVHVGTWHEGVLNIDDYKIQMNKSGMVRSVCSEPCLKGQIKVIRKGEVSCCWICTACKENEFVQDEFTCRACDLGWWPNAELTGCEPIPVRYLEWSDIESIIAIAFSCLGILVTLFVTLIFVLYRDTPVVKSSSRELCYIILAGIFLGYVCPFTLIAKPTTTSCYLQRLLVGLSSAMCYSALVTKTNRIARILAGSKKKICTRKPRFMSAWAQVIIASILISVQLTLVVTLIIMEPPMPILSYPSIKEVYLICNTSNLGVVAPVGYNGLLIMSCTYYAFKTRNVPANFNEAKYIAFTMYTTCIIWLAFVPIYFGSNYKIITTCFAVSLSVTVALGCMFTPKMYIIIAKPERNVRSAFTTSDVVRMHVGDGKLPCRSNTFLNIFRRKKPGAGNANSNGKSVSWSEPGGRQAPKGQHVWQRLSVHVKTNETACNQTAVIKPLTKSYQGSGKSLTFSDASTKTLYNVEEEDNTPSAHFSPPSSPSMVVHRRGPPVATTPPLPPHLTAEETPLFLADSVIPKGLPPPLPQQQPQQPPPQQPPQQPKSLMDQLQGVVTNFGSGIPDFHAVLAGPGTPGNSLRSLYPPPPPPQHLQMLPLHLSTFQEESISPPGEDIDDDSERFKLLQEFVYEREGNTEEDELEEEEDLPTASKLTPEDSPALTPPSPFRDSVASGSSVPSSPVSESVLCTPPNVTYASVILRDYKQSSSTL
Chain of Metabotropic glutamate receptor 6 (P35349 whole entry): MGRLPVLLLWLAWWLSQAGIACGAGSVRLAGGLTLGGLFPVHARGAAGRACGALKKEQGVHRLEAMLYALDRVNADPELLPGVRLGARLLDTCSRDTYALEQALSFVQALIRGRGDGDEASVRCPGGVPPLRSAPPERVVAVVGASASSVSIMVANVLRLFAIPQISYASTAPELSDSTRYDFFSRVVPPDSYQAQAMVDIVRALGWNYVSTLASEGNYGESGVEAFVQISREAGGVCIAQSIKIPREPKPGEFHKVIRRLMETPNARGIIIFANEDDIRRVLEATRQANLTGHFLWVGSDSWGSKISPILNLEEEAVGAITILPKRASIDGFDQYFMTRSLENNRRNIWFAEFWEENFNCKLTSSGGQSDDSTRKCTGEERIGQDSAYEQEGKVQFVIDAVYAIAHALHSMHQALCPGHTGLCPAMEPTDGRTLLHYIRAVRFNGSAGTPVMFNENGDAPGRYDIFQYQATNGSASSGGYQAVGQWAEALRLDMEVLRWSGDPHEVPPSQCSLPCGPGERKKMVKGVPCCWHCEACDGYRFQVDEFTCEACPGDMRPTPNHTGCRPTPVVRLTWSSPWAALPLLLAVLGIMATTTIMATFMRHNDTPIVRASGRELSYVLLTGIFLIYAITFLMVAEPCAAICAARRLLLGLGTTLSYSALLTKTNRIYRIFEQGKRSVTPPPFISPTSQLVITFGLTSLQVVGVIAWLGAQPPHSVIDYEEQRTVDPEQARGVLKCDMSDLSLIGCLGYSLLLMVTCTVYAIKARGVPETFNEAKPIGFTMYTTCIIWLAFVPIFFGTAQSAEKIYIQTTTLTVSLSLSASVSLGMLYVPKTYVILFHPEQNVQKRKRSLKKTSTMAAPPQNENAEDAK

On to `N[C@@](Cc1ccccc1)(Cn1oc(=O)[nH]c1=O)C(=O)O`, for which the values for the KA effect in experiment [1] and in [2] were 97% and 105%, respectively. The AMPA effect in experiment [3] was 103%; in [4] it was 113%. In addition, the EC50 in [5] is over 1000 µM; in experiment [6], over 1000 µM; in experiment [7], about 300 µM; in experiment [8] it was about 300 µM. Also, the NMDA effect is 84% in [9] and 52% in experiment [10].

As to `C[C@](N)(Cn1oc(=O)[nH]c1=O)C(=O)O`, the values for the KA effect in experiment [1] and in experiment [2] were 71% and 75%, respectively. For the same compound, the AMPA effect in experiment [3] was 89%; in [4] it was 98%. For the same compound, the EC50 in [5] was over 1000 µM; in experiment [6] it was over 1000 µM; in experiment [7] it was about 500 µM; in [8], about 1000 µM. Moreover, the values for the NMDA effect in experiment [9] and in experiment [10] were 105% and 30%, respectively.

One may read the EC50 as the concentration giving half of the maximal effect. Higher therefore signals lower potency in that assay.
